What was measured:
[1] = Neuroprotective activity in Wistar rat hippocampi primary neuronal cells assessed as protection against serum-deprivation induced cell death at 0.1 uM after 24 hrs by MTT assay; type: functional, Hippocampus, Primary neuron
Outline: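 Mixed neuron-glia cultures from E18 Wistar rat hippocampi (Neurobasal plus 10% FCS), used at 11 days in vitro. Medium replaced by saline to withdraw serum; cells held 24 h with compound. Cell survival measured by MTT reduction, expressed as % protection.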

[2] = Neuroprotective activity in Wistar rat hippocampi primary neuronal cells assessed as protection against glutamate-induced cell death at 0.1 uM treated 30 min before glutamate challenge measured after 22 hrs by MTT assay; type: functional, Hippocampus, Primary neuron
Outline: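 E18 fetal Wistar rat hippocampal neurons in neuron-enriched culture (Neurobasal, 2% B27, poly-L-lysine), used at 11 days in vitro. Compound added 30 min before 1 mM glutamate, exposure 22 h. Survival by MTT (mitochondrial dehydrogenase) read-out, reported as % protection.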

[3] = molecular target: T1, 5-hydroxytryptamine receptor 1A (Homo sapiens, UniProt P08908); test: Agonist activity at human 5HT1A receptor expressed in human HeLa cells assessed as inhibition of forskolin-stimulated cAMP production […] measured after 2 hrs by RIA; type: functional, cell-based
T1 sequence (P08908 whole entry): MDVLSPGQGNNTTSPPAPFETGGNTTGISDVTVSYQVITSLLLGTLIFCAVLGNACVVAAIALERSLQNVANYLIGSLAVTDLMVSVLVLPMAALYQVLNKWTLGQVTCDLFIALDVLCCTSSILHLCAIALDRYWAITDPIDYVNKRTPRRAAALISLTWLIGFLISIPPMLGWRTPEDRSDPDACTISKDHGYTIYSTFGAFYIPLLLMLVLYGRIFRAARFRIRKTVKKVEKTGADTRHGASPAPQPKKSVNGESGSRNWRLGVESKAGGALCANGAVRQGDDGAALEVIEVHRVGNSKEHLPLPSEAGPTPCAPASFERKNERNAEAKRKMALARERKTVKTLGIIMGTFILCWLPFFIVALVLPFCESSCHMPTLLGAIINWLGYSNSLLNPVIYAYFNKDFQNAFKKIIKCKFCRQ
Outline: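 HeLa cells stably expressing the h5-HT1AR, grown in DMEM with 2 mM glutamine, 1 mM pyruvate and 10% heat-inactivated FCS, and used after 2–3 days at about 7.5 × 10^4 cells/well. After a PBS wash, cells were incubated 10 min in PBS with 0.5 mM isobutylmethylxanthine and 10 μM forskolin, with or without compound. The reaction was stopped with ice-cold ethanol, extracted 2 h and lyophilized; cAMP was measured by RIA.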

Mus musculus = test: Antihypothermic activity in ip dosed Swiss mouse assessed as inhibition of 8-OH-DPAT-induced hypothermia administered 30 mins before 8-OH-DPAT challenge measured after 15 to 60 mins; type: functional; conditions: read-out: MED
Outline: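 Male Swiss mice (23–28 g) were housed five per cage. Rectal temperature (probe at 2 cm) was read at 15, 30 and 60 min after injection. The response was the maximum fall from basal temperature, analysed by ANOVA with Student–Newman–Keuls test.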

[4] = molecular target: T2, 5-hydroxytryptamine receptor 1A (Homo sapiens) (UniProt P08908); test: Agonist activity at human 5HT1A receptor expressed in human HeLa cells assessed as inhibition of forskolin-stimulated cAMP production pretreated 20 mins before forskolin challenge measured after 2 hrs by RIA relative to control; type: functional, cell-based
T2 sequence (whole entry): T1 sequence (P08908 whole entry)

Rattus norvegicus [5] = test: Neuroprotective activity in permanent middle cerebral artery occlusion-induced ischemic in Sprague-Dawley rat assessed as decrease in sub-cortical infract volume at 40 ug/kg/h, iv administered 1 hr before ischemia and 1 hr after ischemia measured after 24 hrs (reference value: 147 +/- 23 mm3); type: functional
Rattus norvegicus [6] = test: Neuroprotective activity against permanent middle cerebral artery occlusion-induced focal ischemia in Sprague-Dawley rat assessed as decrease in total cerebral infract volume at 40 ug/kg/h, iv administered 1 hr before ischemia and 1 hr after ischemia measured after 24 hrs (reference value: 546 +/- 51 mm3); type: functional
[7] = Neuroprotective activity in Wistar rat hippocampi primary neuronal cells assessed as protection against oxygen-glucose deprivation induced cell death at 0.1 uM after 18 hrs by MTT assay; type: functional, Hippocampus, Primary neuron
Rattus norvegicus [8] = test: Neuroprotective activity in permanent middle cerebral artery occlusion-induced ischemic in Sprague-Dawley rat assessed as decrease in cortical infract volume at 40 ug/kg/h, iv administered 1 hr before ischemia and 1 hr after ischemia measured after 24 hrs (reference value: 399 +/- 38 mm3); type: functional

SMILES	Activity [1] [%]	Activity [2] [%]	EC50 [3] [nM]	minimal effective dose (Mus musculus) [mg/kg]	Emax [4] [%]	Activity (Rattus norvegicus [5]) [mm3]	Activity (Rattus norvegicus [6]) [mm3]	Activity [7] [%]	Activity (Rattus norvegicus [8]) [mm3]
O=C1c2ccccc2S(=O)(=O)N1CCCCNCC1CCc2ccccc2O1 (racemic)	26	16	1.5	0.15	94.8				
O=C1c2ccccc2S(=O)(=O)N1CCCCNC[C@H]1CCc2ccccc2O1 [REPINOTAN]	31					106	377	78	271

Reference: ChEMBL document CHEMBL1926607 (J Med Chem, 2011)
